PubChem BioAssay
The source made the active and inactive calls.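 How the source made its calls, unless noted: active means compounds giving at least 50% inhibition in the cell-based MKP-3 phosphatase rescue imaging test; inactive means the rest.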

Tests used:
[1] = inhibitors of TNFa-induced NFkB p65 translocation, primary screen, imaging, HUVEC, MLSMR starter and 10KST1 sets (AID 438;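 active means inhibition above 20% together with a positive visual image hit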;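 further: compound added about 3h40 before a 20 min TNFalpha stimulation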;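 on inhibition: signal is the nuclear over cytoplasmic p65 intensity ratio per well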); conditions: HUVEC TNFa-induced p65 nuclear translocation; cell count: measured here: nuclei count (cytotoxicity indicator), at 2.08 µM; inhibition: at 2 µM, stronger effect = higher value, 0% TNFa-plus-vehicle, 100% no-TNFa wells
[2] = endothelial E-selectin expression blockers – imaging, HUVEC, immunofluorescence, MLSMR starter and 10KST1 sets, primary screen (AID 487;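 active means visually confirmed hit in the image check and inhibition above 20%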;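 on inhibition: signal is fraction of cell area covered by stained E-selectin grains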;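 on nuclei count: 100% = median nuclei count of all wells on the same plate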); conditions: HUVEC TNFalpha-induced E-selectin immunofluorescence imaging, at 2 µM; inhibition: stronger effect = higher value; nuclei count: measured here: cell number, toxicity
[3] = Primary imaging screen for DUSP6 inhibitors that restore phospho-Erk in transfected HeLa cells, chemical complementation (AID 609); conditions: HeLa MKP-3 transfected, phospho-Erk imaging KS statistic, at 10 µM, cells stimulated with TPA for 15 min;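 on inhibition: phospho-Erk level distribution per well compared with pooled transfected vehicle control wells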
[4] = biological target: Dual specificity protein phosphatase 6 (Homo sapiens) (UniProt Q16828); assay: as above; conditions: HeLa MKP-3 transfected, phospho-Erk imaging KS statistic; at 10 µM; stronger effect = higher value; cells stimulated with TPA for 15 min
Dual specificity protein phosphatase 6 (Homo sapiens), sequence (Q16828 whole entry, looked up): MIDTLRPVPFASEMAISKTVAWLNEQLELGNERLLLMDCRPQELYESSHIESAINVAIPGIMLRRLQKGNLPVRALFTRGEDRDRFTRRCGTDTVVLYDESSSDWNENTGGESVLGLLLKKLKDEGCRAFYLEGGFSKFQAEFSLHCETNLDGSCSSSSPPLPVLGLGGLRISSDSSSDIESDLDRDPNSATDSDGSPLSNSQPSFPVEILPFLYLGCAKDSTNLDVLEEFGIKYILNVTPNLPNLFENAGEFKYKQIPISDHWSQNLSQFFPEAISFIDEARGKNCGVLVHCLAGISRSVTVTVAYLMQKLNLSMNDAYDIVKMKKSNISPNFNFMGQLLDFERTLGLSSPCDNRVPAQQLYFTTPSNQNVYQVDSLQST

[5] = biological target: Voltage-gated potassium channel subunit beta-2 (Rattus norvegicus) (UniProt P62483); assay: inhibitors of rat Kvbeta2 reductase activity – biochemical, NADPH fluorescence, primary screen (AID 622;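 active means fluorescence slope higher than the sample average by over 3 SD, cut at about -0.22 in these data, passing the limit was not always enough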;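 further: slope of raw intensity against log time taken from 70 to 1610 s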); conditions: recombinant KvBeta, 4-cyanobenzaldehyde reduction, at 10 µM, stronger effect = higher value
Voltage-gated potassium channel subunit beta-2 (Rattus norvegicus), sequence (P62483 whole entry, looked up): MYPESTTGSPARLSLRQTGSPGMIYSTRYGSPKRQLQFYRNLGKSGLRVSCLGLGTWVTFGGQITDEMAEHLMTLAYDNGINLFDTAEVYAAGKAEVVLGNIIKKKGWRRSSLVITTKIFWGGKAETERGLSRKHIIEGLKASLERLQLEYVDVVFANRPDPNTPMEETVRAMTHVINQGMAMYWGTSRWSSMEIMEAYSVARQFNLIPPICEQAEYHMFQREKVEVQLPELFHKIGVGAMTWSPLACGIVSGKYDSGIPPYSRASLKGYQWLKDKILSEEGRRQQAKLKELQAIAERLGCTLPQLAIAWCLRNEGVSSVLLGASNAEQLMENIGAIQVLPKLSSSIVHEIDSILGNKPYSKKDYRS

[6] = biological target: Voltage-gated potassium channel subunit beta-2 (Rattus norvegicus) (UniProt P62483); assay: enhancers of rat Kvbeta2 NADPH turnover – biochemical, NADPH fluorescence, primary screen (AID 623;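 active means NADPH fluorescence slope more negative than the mean of all samples by about 3 SD, 99.7% confidence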;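 further: fluorescence intensity change per second fitted from 20 to 320 s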); conditions: Recombinant KvBeta, NADPH fluorescence decrease slope, 10 min; at 10 µM; stronger effect = lower value
[7] = biological target: Muscarinic acetylcholine receptor M4 (Homo sapiens) (UniProt P08173); assay: M4-linked GIRK flux change, two-sided – cell-based, HEK293 M4/GIRK, thallium flux, BTC-AM, M4 allosteric agonist project, primary screen (AID 625;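 active means fluorescence slope after compound addition differing from the mean of all tested samples at 99.7% confidence, mostly higher but some lower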;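 further: thallium influx through GIRK channels coupled to M4 in HEK293 cells with BTC-AM dye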); conditions: at 10 µM, actives lie on both sides
Muscarinic acetylcholine receptor M4 (Homo sapiens), sequence (P08173 whole entry, looked up): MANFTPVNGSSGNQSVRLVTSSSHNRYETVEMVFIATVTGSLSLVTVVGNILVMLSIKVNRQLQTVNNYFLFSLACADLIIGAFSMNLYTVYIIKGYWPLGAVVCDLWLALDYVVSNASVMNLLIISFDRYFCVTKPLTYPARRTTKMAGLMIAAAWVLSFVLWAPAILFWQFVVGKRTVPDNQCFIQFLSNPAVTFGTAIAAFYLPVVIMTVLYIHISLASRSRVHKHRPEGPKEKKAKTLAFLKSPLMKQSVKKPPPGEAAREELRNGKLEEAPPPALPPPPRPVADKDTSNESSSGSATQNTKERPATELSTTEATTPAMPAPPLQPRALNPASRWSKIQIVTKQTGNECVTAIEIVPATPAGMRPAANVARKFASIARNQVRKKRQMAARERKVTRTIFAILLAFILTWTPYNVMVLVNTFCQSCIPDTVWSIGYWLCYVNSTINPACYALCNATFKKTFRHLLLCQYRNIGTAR
Method in brief: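 Assay system: HEK293 cells with M4 receptor and GIRK channels / Controls: carbachol and DMSO controls / Schedule: 1 h dye loading, 2 min kinetic read / Technique: kinetic fluorescence with BTC-AM dye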

[8] = inhibitors of larval lipid processing in zebrafish, primary screen, whole organism, PED6 fluorescence, gall bladder and intestine (AID 686;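 active means a full or partial loss of lipid-probe fluorescence in the fish gall bladder, intestine or both, judged by eye; inactive means no fluorescence loss, or compound toxic to the fish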;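 further: larvae 5 to 7 days old with five fish per well; signal comes from phospholipase A2 cleavage of quenched PED6 carried via bile; overnight exposure to compound and PED6 before scoring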); conditions: Zebrafish larvae PED6 lipid processing, fluorescence scoring; screened at 20 µM (by protocol)
Method in brief: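 Doses: 20 µM single dose. Test system: live zebrafish larvae aged 5-7 days, whole organism. Quantity: five larvae per well. Measured by: By-eye fluorescence microscopy. Reagent: ingested quenched lipid PED6 at 100 nM. Read-out: visual per-well fluorescence inhibition score. Times: overnight exposure of larvae to compound plus PED6.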

[9] = loss of swimming-algae plug formation – whole organism, Chlamydomonas reinhardtii, WT vs cilia-less mutant, absorbance, 96-well, primary screen (AID 463189;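 active means inhibition at or above 50% relative to wild type and mutant plate controls; inactive means inhibition below 50%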;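 further: 0% = wild type cc124 cells in DMSO and 100% = ciliumless bld1 mutant cells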); conditions: Chlamydomonas reinhardtii gravitaxis, OD600 absorbance, 2 days; at 10 µM; stronger effect = higher value
[10] = measured here: cell density z-score
[11] = measured here: nuclear c-Myc green intensity z-score
[12] = measured here: nuclear pErk red intensity z-score, stronger effect = higher value

Structure (SMILES)	cell count [1]	inhibition [1]	inhibition [2]	nuclei count [2] [%]	z-score [3, 10]	z-score [3, 11]	z-score [3, 12]	inhibition [4]	fluorescence slope [5]	NADPH fluorescence slope [6]	fluorescence slope [7]	outcome [8]	inhibition [9]
CCOC(=O)CSc1nc(-c2ccc3c(c2)OCO3)ccc1C#N	676	4.9% (inactive)	5.4% (inactive)	120	-0.127	-1.03	0.898	-2.91% (inactive)	-0.199 (inactive)	-8.6e-07 (inactive)	0.00583 (inactive)	inactive	-3.42% (inactive)
O=C(NCCCN1CCOCC1)C1(c2ccccc2)CCOCC1	610	-2% (inactive)	14.3% (inactive)	91.3	-0.279	1.09	-0.449	-3.95% (inactive)	-0.501 (inactive)	-2.1e-05 (inactive)	0.0058 (inactive)	inactive	19.5% (inactive)
NC(=O)C1CCN(C2OC(=O)c3ccccc32)CC1 (stereo unspecified)	399	-1.7% (inactive)	-148% (inactive)	160	0.349	0.288	-0.804	5.65% (inactive)	-0.447 (inactive)	-8.4e-05 (inactive)	0.0046 (inactive)	inactive	33.2% (inactive)
COC(=O)C1CCN(c2nc3ccccc3nc2C(C#N)C(=O)NCCc2ccccc2)CC1 (stereo unspecified)	600	-8.8% (inactive)	-60.5% (inactive)	199	0.0104	-0.0979	-0.225	1.42% (inactive)	-0.356 (inactive)	-5.2e-05 (inactive)	0.00365 (inactive)	inactive	-8.92% (inactive)
Cc1cc(=O)oc(C)c1C(=O)NC12CC3CC(CC(C3)C1)C2	739	-12.2% (inactive)	-66.8% (inactive)	166	-0.0351	0.102	0.73	-6.48% (inactive)	-0.455 (inactive)	-5.7e-05 (inactive)	0.00545 (inactive)	inactive	6.04% (inactive)
Clc1ccc(COc2ccccn2)c(Cl)c1	600	2.8% (inactive)	-15.4% (inactive)	138	0.311	-1.08	-1.17	23.8% (inactive)	-0.387 (inactive)	-4.6e-05 (inactive)	0.00573 (inactive)	inactive	-0.499% (inactive)
N#Cc1ccc(-c2ccc(OCC(O)Cn3nnc4ccccc43)cc2)cc1 (stereo unspecified)	528	-15.6% (inactive)	-19.3% (inactive)	116	-2.55	0.882	0.638	5.42% (inactive)	-0.422 (inactive)	-6e-06 (inactive)	0.00426 (inactive)	inactive	52.4% (active)
COC(=O)NCC12CC3CC(C1)CC(CNC(=O)OC)(C3)C2	541	2.3% (inactive)	-75% (inactive)	122	0.785	1.4	-1.34	5.42% (inactive)	-0.467 (inactive)	-0.0001 (inactive)	0.00455 (inactive)	inactive	-5.97% (inactive)
O=C(NCc1cccnc1)NC(C(F)(F)F)C(F)(F)F	671	-1.2% (inactive)	-24.5% (inactive)	148	0.957	-0.408	-4.89	1.63% (inactive)	-0.454 (inactive)	-5.1e-05 (inactive)	0.00444 (inactive)	inactive	-3.5% (inactive)
COc1ccc(Nc2nnc(C)c3ccccc23)cc1C(N)=O	616	-2.5% (inactive)	-91.7% (inactive)	152	-0.473	0.976	-0.605	3.49% (inactive)	-0.459 (inactive)	-0.000141 (inactive)	0.00456 (inactive)	inactive	-4.27% (inactive)
Cc1cc2c(c(=O)n1Cc1ccccn1)C(c1ccc3c(c1)OCO3)C(C#N)=C(N)O2 (stereo unspecified)	692	-7.3% (inactive)	-44.9% (inactive)	183	0.057	2.34	0.285	-2.91% (inactive)	-0.451 (inactive)	-5.4e-05 (inactive)	0.00525 (inactive)	inactive	11.3% (inactive)
COC(=O)C(NC(=O)c1ccco1)(Nc1ccc(Br)cn1)C(F)(F)F (stereo unspecified)	717	-8.8% (inactive)	13.2% (inactive)	147	-0.772	-0.373	1.11	-5.81% (inactive)	-0.457 (inactive)	-6.6e-05 (inactive)	0.00446 (inactive)	inactive	4.54% (inactive)
COc1cccc(C2/C(=C(\O)c3ccc(OC)c(OC)c3)C(=O)C(=O)N2c2cc(C)on2)c1 (stereo unspecified)	715	1.5% (inactive)	-63.2% (inactive)	178	-0.072	-0.154	1.26	-4.7% (inactive)	-0.449 (inactive)	-3e-05 (inactive)	0.00553 (inactive)	inactive	-1.1% (inactive)
O=C(c1ccc(=O)oc1)N1CCN(C(c2ccccc2)c2ccccc2)CC1	630	-3.2% (inactive)	-22.1% (inactive)	168	-0.99	0.461	1.67	-3.95% (inactive)	-0.474 (inactive)	-7.6e-05 (inactive)	0.00524 (inactive)	inactive	4.32% (inactive)
CCCC1C(c2ccc(OC)cc2)C(C#N)(C#N)C2(C#N)CC1(N)NC2=O (stereo unspecified)	369	-0.7% (inactive)	-28.9% (inactive)	84.9	-2.59	2.42	-0.136	-2.69% (inactive)	-0.495 (inactive)	3.3e-05 (inactive)	0.00515 (inactive)	inactive	-15.7% (inactive)
CCc1ccc(-c2cn3nc(C)c(C)nc3n2)cc1	539	-0.3% (inactive)	5.5% (inactive)	143	0.256	-1.56	-0.591	9.91% (inactive)	-0.0112 (inactive)	2.5e-06 (inactive)	0.00271 (inactive)	inactive	23.7% (inactive)
CCOC(=O)CC(=O)CSc1nnc2sc3ccccc3n12	493	-14.5% (inactive)	27.3% (inactive)	174	0.311	0.752	-0.0836	3.97% (inactive)	-0.427 (inactive)	-3e-05 (inactive)	0.0062 (inactive)	inactive	6.97% (inactive)
CCOc1ccc(/C(O)=C2/C(=O)C(=O)N(c3cc(C)on3)C2c2ccc(C(=O)OC)cc2)cc1 (stereo unspecified)	391	-0.4% (inactive)	-27.6% (inactive)	105	-0.142	1.45	-0.188	9.37% (inactive)	-0.419 (inactive)	-1.9e-05 (inactive)	0.00438 (inactive)	inactive	11.4% (inactive)
CSc1nc(C)c2c(c1C#N)CCCC2	507	-9.7% (inactive)	-266% (inactive)	148	-0.174	-0.19	-1.41	1.04% (inactive)	-0.455 (inactive)	-3.8e-05 (inactive)	0.00451 (inactive)	inactive	10.6% (inactive)
CCCCN(CCCC)C(=O)CSc1nnc2n(C)c(=O)c3c4c(sc3n12)CCCC4	496	-18.2% (inactive)	-94.2% (inactive)	142	2.28	-1.51	-0.0585	7.93% (inactive)	-0.463 (inactive)	-4.6e-05 (inactive)	0.00616 (inactive)	inactive	84% (active)
CCCCCCOc1ccc(N2C(=O)CC(N3CCN(C(=O)c4ccco4)CC3)C2=O)cc1 (stereo unspecified)	632	8.2% (inactive)	-105% (inactive)	150	0.106	-0.155	-0.8	10.1% (inactive)	-0.487 (inactive)	-3.5e-05 (inactive)	0.00531 (inactive)	inactive	5.01% (inactive)
Cc1cccc(N2CC(=O)N(c3cccc(C)c3)CC2=O)c1	691	-1.4% (inactive)	-33.5% (inactive)	201	-0.963	0.808	-0.574	3.97% (inactive)	-0.477 (inactive)	-5.4e-05 (inactive)	0.00702 (inactive)	inactive	-8.04% (inactive)
Cc1cc(C)n(C2CCCCC2OC(=O)c2ccccc2)n1 (stereo unspecified)	526	-10% (inactive)	-95% (inactive)	129	-0.506	0.334	-1.55	9.91% (inactive)	-0.381 (inactive)	2e-06 (inactive)	0.00464 (inactive)	inactive	-9.73% (inactive)
Cn1c(NCC(O)c2ccccc2)nc2c1c(=O)n(Cc1ccc(Cl)cc1)c(=O)n2C (stereo unspecified)	676	8.4% (inactive)	-18% (inactive)	103	-0.206	0.674	-0.257	-9.53% (inactive)	-0.423 (inactive)	-4.1e-05 (inactive)	0.00426 (inactive)	inactive	8.04% (inactive)
CC(C)COc1ccc(C(=O)OCCN2CCOCC2)c(O)c1	551	-4.8% (inactive)	5.6% (inactive)	138	0.333	-1.8	0.367	19.8% (inactive)	-0.366 (inactive)	-3.7e-07 (inactive)	0.00568 (inactive)	inactive	20.9% (inactive)
CCC1(C)Cc2c(sc(NC(=O)CCC(=O)O)c2C#N)CO1 (stereo unspecified)	525	-3.4% (inactive)	-47% (inactive)	165	1.02	0.907	0.102	9.91% (inactive)	-0.382 (inactive)	-5.7e-05 (inactive)	0.00482 (inactive)	inactive	-2.53% (inactive)
CCOC(=O)c1[nH]c2cc3c(cc2c1NC(=O)CN1CC(C)CC(C)C1)OCO3 (stereo unspecified)	527	1.2% (inactive)	5.3% (inactive)	167	0.5	-1.18	-0.714	9.91% (inactive)	-0.329 (inactive)	-8.9e-06 (inactive)	0.00584 (inactive)	inactive	-3.44% (inactive)
